# An excerpt weighted towards active compounds, which were near 2.3% of everything screened.
# Autophagy HCS = autophagy modulators in MEF cells, primary screen, imaging, high-content, MEF GFP-LC3 | MEF GFP-LC3 puncta imaging; test concentration mostly 10 µM | calls only at 10 µM (by protocol) | hit rate 0.98% among 190,000 | AID 463193, 2010;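 active = percentage of spot-positive cells more than 3 SD above its plate mean, without a fluorescence outlier flag or 80% toxicity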;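 also: spot-positive cell cutoff set from DMSO-treated cells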
# Dynein cargo inh = inhibitors of GR-EGFP nuclear translocation, primary screen, dynein cargo transport inhibitor project, imaging, high-content, 3617.4 mouse cells | test concentration mostly 20 µM; stimulated with dexamethasone, 1 µM; stronger effect = lower value | z-score, hits read low | hit rate 0.47% among 220,000 | AID 1381, 2008;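 active = plate z-score of nuclear minus cytoplasmic receptor signal below a set negative limit, without overly bright fluorescence or cell loss, cut at about -3.5 in these data, passing the limit was not always enough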;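 also: z-score of nuclear minus cytoplasmic ring GR-EGFP intensity difference per well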
#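 Buffer or medium – tet-free medium with charcoal-stripped serum · Signal – automated 10x imaging of fixed Hoechst-stained cells · Also added – dexamethasone agonist, 1.0 µM final, for 30 min · Incubation – induction 48 h, compound 1 h, agonist 30 min · Read-out – GR-EGFP nuclear translocation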
# MT stabilize HCS = microtubule stabilizers in HeLa cells, primary screen, imaging, high-content imaging; % tubulin-high responders, % at 10 µM; HeLa tubulin immunostaining HCS, 24 h; share of cells brighter than vehicle mean+2SD; hit rate 0.83% among 200,000; AID 2205, 2009;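 active = plate Z-score above 3 for both tubulin-high and condensed-nucleus cell shares, with cell loss under 80%, at 10 µM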;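 also: anti alpha tubulin signal scored within the nucleus-defined area of each cell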
# bCat nuc transl = modulators of beta-catenin nuclear translocation, primary screen, imaging, HeLa cells, immunofluorescence, high-content; hit rate 0.3% among 190,000; nuclear translocation activity, % at 5 µM;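 active = nuclear translocation activity above 50% at 5 µM, with a well cell count of 50 or more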;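 also: per-cell ratio of nuclear to cytoplasmic median beta-catenin stain intensity; plate controls were DMSO negative control for no effect and GSK-3 inhibitor IX positive control for full effect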
#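 System: HeLa cells, endogenous beta-catenin; compound dosing: 5 µM primary single dose, 0.1% DMSO, 0.02–20 µM confirmation series; incubation: 24 h compound exposure at 37°C, 5% CO2; signal: beta-catenin immunofluorescence imaging with DAPI; evaluation: % activation, nuclear-to-cytoplasmic median beta-catenin signal ratio per cell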
# Insulin prom up = insulin promoter activators in MIN6 cells, imaging, high-content screening, mouse beta cells. MIN6 insulin promoter-GFP reporter; stronger effect = higher value. z-score at 5 µM. hit rate 0.3% among 190,000. AID 1625, 2009;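 active = z-score above 3 at 5 µM with at least 500 cells counted in the well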
# The depositor's hits bear a star; i = inactive; ? = inconclusive; . = no result shown; + = active, no number.
SMILES,Autophagy HCS,Dynein cargo inh,MT stabilize HCS,bCat nuc transl,Insulin prom up
CCCNC(=O)CN1C(=O)NC(CCSC)C1=O (centres undefined),.,0.314,.,0.4,0.01
CCOC(=O)c1[nH]c(C)c(C(=O)NCc2ccc(C)cc2)c1C,i,1.11,2.1,.,-1.22
Cn1ccnc1SCC(=O)Nc1ccc2c(c1)OC(F)(F)O2,i,-0.962,1.2,-0.6,0.28
CNC(=S)/N=C/NOCc1c(Cl)cccc1Cl,i,-0.543,3.6,2.1,-1.72
O=S(=O)(c1ccc(Cl)cc1)N1c2ccccc2Oc2nc3ccccc3nc21,i,-0.34,24.5*,5.1,.
CCN(CC)CCn1c(=S)[nH]c2ccc(Cl)cc2c1=O,i,-1.16,2.4,-0.6,3.97*
CCOC(=O)/C(C#N)=C\c1cn(C)c2ccccc12,i,-0.00154,2.2,-3.5,0.31
O=C(NCCCn1ccnc1)c1ccc(N2CCCCCC2)c([N+](=O)[O-])c1,i,-0.557,1.4,-2.8,0.09
COc1ccc(S(=O)(=O)N2c3cc(Cl)ccc3Oc3nc4ccccc4nc32)cc1,+,0.388,12.6,-0.9,-0.85
COc1ccc(NC(=O)c2ccccc2-c2ccccc2)c(C)c1,i,0.296,7.2,-0.6,0.46
Cc1cc(N/N=C/c2ccccc2O)nc(-c2ccccc2O)n1,i,0.627,1.9,-0.4,-0.67
CCOC(=O)C1=C(Cc2ccc(C)cc2)C(=O)c2ccccc2C1=O,i,-0.511,1.3,.,1.78
COc1cc(-c2cc(C(=O)Nc3ccc(S(=O)(=O)NCc4ccco4)cc3)c3ccccc3n2)cc(OC)c1OC,+,-0.621,2.5,.,-0.96
CCOc1cc(/C=N/Nc2nc(-c3cccs3)c(NC(C)=O)s2)ccc1O,.,-0.0898,.,-0.5,0.24
Cc1ccc(/C=N/NC(=O)c2ccc3c(c2)OCCO3)s1,.,1.21,.,66.3*,0.71
COc1cc2c(cc1OC)C1(C)N(CC2)C(C(C)=O)=NN1c1ccc(Cl)cc1 (centres undefined),.,-0.0633,.,-1.0,0.98
OC(CNCCC(c1ccccc1)c1ccccc1)COc1ccccc1 (centres undefined),i,-0.585,3.9,-1.9,-1.22
CN(C)C(=S)c1ccccc1,.,1.2,.,-0.8,0.62
Clc1cccc(-c2nnc(SC/C=C/c3ccccc3)n2Cc2ccco2)c1,i,-1.27,37.3*,0.2,.
CC(C)c1ccc(CN(C(=O)/C=C/c2ccco2)C2CCS(=O)(=O)C2)cc1 (centres undefined),.,-0.543,.,-0.1,0.21
CC(C)CN(CC(C)C)S(=O)(=O)N1CCC(C(=O)NCc2cccs2)CC1,i,-0.337,6.0,-0.7,-0.01
Cc1ccc(-c2ccc(SCC(=O)c3ccccc3)nn2)cc1,i,-1.07,5.0,-0.9,-0.33
COc1cccc(C(=O)C2=NN(C(C)=O)CC2c2ccco2)c1 (centres undefined),i,0.851,1.4,-1.1,.
Cc1ccc(NC(=O)c2cc(=O)n(Cc3ccccc3)c(=O)[nH]2)cc1C,i,-0.407,5.3,-0.9,-0.01
CC(C)c1ccc(-n2c(-c3ccccc3)c[n+]3c2CCc2ccccc2-3)cc1,+,0.307,2.7,1.9,?
SMILES,Autophagy HCS,Dynein cargo inh,MT stabilize HCS,bCat nuc transl,Insulin prom up
CCOC(=O)c1[nH]c(C)c(C(=O)Nc2ccc(C)cc2C)c1C,.,-0.471,16.5*,7.7,0.13
O=C(Nc1ccc2c(c1)CCC2)c1cnn2c1NC(c1ccco1)CC2C(F)(F)F (centres undefined),+,-0.258,3.5,-0.2,0.03
CCOC(=O)c1sc2cc([N+](=O)[O-])cc(SCCO)c2c1N,+,-1.49,1.5,-0.4,0.25
CCOC(=O)CSC1=C(C#N)C(c2ccccc2OC)CC(=O)N1 (centres undefined),i,-0.622,21.5*,1.4,0.86
CCN(CC)c1ccc(/C=C/C(=O)C2C(=O)C=C(C)OC2=O)cc1 (centres undefined),+,-2.66,4.0,3.9,.
Cc1ccc(S(=O)(=O)N2CCN(C(=O)c3ccccc3)CC2)c(C)c1NS(C)(=O)=O,i,-0.726,2.9,-4.8,-0.05
Cc1c(/C=C/C(=O)c2ccc(Cl)s2)cnn1C,i,-1.84,2.8,1.5,.
COc1nc(Nc2ccc([N+](=O)[O-])cc2)nc(NC2CCCCC2)n1,i,0.581,3.0,-0.1,-0.9
CCn1cc(/C=N/NC(=O)c2cc3c(ccc4ccccc43)o2)c2ccccc21,i,1.93,41.2*,-1.6,-0.49
CC1(C)Cc2nc3nc(SCC(=O)Nc4ccccc4)nc(N)c3cc2CO1,i,0.941,4.5,2.1,-0.09
CCc1cccc(C)c1NC(=S)N(CCN(C)C)C(C)c1ccco1 (centres undefined),.,-0.111,.,0.5,-0.8
COc1ccc(CSCC(=O)N/N=C/c2ccccc2O)cc1,+,1.93,2.8,0.1,0.19
COc1ccc(N2CCN(C(=O)Cn3cnc4c(cnn4-c4ccc(C)cc4)c3=O)CC2)cc1,+,2.58,3.8,-0.2,-0.58
CCCCCOc1ccc(Br)cc1/C(C)=N/NC1=NCCN1,+,-1.01,7.8,20.5,-5.23
CSc1ccc(/C=N/NC(=O)c2ccccc2Cl)cc1,i,0.0396,15.3*,3.2,0.02
COc1ccc(O[C@H]2C=C[C@@H](c3ccccc3)O[C@@H]2CO/N=C(\C)CCN2CCCCc3nc(C)c(C)cc32)cc1,+,-0.589,2.5,0.2,-0.63
O=C(c1ccc(N2CCCCC2)c([N+](=O)[O-])c1)N1CCOCC1,i,-0.272,1.5,-1.1,-0.29
Cc1ccc2sc(NNC(=O)c3cc(-c4cccs4)nc4ccccc34)nc2c1C,i,-0.462,3.8,-1.1,-0.13
C=CCn1c(-c2oc3nc(-c4ccccc4)cc(-c4ccccc4)c3c2N)n[nH]c1=S,i,0.0733,0.7,.,5.57*
Cc1ccc(NC(=S)N(CCCN2CCN(C)CC2)Cc2cccs2)cc1C,+,1.01,6.2,0.1,-1.28
CC(=O)Nc1cccc(/C(C)=N/NC(=O)c2ccc(CN3CCOCC3)cc2)c1,i,-0.634,1.8,0.9,-1.2
COc1ccc(C2CC(c3ccc4ccccc4c3)=NN2C(=O)CN2CCC(C(N)=O)CC2)cc1 (centres undefined),i,-0.381,5.8,1.3,0.42
CN(C)c1ccc(/C=N\NC(=O)c2ccc(Cn3cc(Cl)cn3)cc2)cc1,i,-0.727,29.5*,-3.1,-0.1
COc1ccc(CNC(=O)COC(=O)CCc2c[nH]c3ccccc23)cc1,i,-0.592,3.6,-1.7,0.22
CCCNC(=O)Cn1c(=O)/c(=C\c2ccc(-c3cccc([N+](=O)[O-])c3)o2)s/c1=C\C(=O)C(C)(C)C,+,-2.75,2.8,3.5,1.53

# High-throughput results deposited in PubChem by several laboratories.
